Only some compounds are listed: those with a hit (about 2.3% of all), similar ones and a draw of the others.
TRPC4 PAM = TRPC4 (mouse) allosteric potentiation | Q9QUQ5 | HEK293 TRPC4beta/mu-opioid, DAMGO EC20, Fluo-4 Ca2+ flux; stronger effect = higher value | B-score at 10 µM | 0.42% of 310,000 active | AID 2227;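 active = B-score of calcium response area above 5 SD of library B-scores, with initial fluorescence ratio within 5 SD of library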;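 note: B-score of integrated fluorescence ratio over time as area under calcium response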
TRPC4 block = blocks the mouse TRPC4 cation channel | Q9QUQ5 | AID 2247 | B-score at 10 µM | 0.39% of 300,000 active | HEK293 TRPC4beta/mu-opioid, DAMGO-evoked Fluo4 calcium flux; stronger effect = lower value;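 active = B-score over 3 SD under the library average, no early fluorescence shift, positive overall ratio signal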
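material = TRPC4beta/mu-opioid receptor HEK293 cell line | probe or stimulus = sequential submaximal and maximal DAMGO stimulation | compound dosing = one concentration per compound | measured by = Fluo4 Ca2+ flux fluorescence | evaluation = integrated fluorescence ratio relative to baseline, converted to per-well B score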
TRPC6 inh = blocks the mouse TRPC6 cation channel; HEK293-TRPC6, membrane potential dye, ACh-evoked depolarization; stronger effect = lower value; B-score at 10 µM; 1.1% of 310,000 active; AID 2553;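 active = B-score under library mean minus 3 SD, initial fluorescence not abnormally high, positive integrated signal ratio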;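 note: B-score derived from integrated fluorescence ratio over the kinetic read; more negative B-score means stronger inhibition of depolarization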
TRPC4 agonist = opens the mouse TRPC4 cation channel. Q9QUQ5. HEK293 TRPC4beta/mu-opioid, Fluo4 calcium fluorescence; stronger effect = higher value. B-score at 10 µM. 0.49% of 310,000 active;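 active = B-score above 5 SD of library B-scores, and initial fluorescence ratio not above library mean plus 5 SD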;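 note: positive B-score marks a calcium rise read as TRPC4 activation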
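Assay system: HEK293 cells stably co-expressing mouse TRPC4beta and mu-opioid receptor / Timing: Fluo4 dye loading 45 min at room temperature, 110 s recording / Signal: Fluo4 calcium-sensitive dye fluorescence, kinetic, 1 Hz baseline / Read-out: integrated baseline-normalised fluorescence ratio, converted to per-well B score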
TRPC6 act = activators of mouse TRPC6 channel; 0.13% of 310,000 active; B-score at 10 µM; HEK293-TRPC6 membrane potential dye fluorescence; stronger effect = higher value; Q61143;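 active = B-score of the integrated fluorescence ratio above library mean plus 3 SD, and starting fluorescence ratio within library mean plus 5 SD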;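 note: higher score means more depolarization so channel activation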
TRPC4 spec 2 = second check of whether TRPC6 inhibitors also affect mouse TRPC4; shares compounds with TRPC6 inh; HEK293 TRPC4/MOR, membrane potential dye fluorescence; channel activated by saturating DAMGO dose; inhibition, % at 10 µM; 42% of 920 active; AID 2776;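 active = compounds whose fluorescence signal differed from control wells by over 3 SD, either direction, in both duplicate plates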
TRPC4 spec = tests whether TRPC6 inhibitors also affect mouse TRPC4; shares compounds with TRPC6 inh; 61% of 920 active; activity change, negative = inhibition, % at 10 µM; HEK293 TRPC4/mu-opioid, membrane potential fluorescence; AID 2777;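 active = rise or fall in signal beyond 3 SD of buffer-only wells in both replicate plates, either sign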;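 note: integrated kinetic ratio of fluorescence range over baseline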
HEK293 MPD ctr 2-1 = second counter-screen for TRPC6 inhibitors: parental HEK293 cells | 31% of 920 active | AID 2779 | parental HEK293 membrane potential dye fluorescence; maximal acetylcholine challenge after compound addition | shares compounds with TRPC6 inh | signal change vs control, % at 10 µM;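 active = membrane potential signal moving either way by over 3 SD of the maximum-effect control, in both duplicate plates, meaning non-specific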
HEK293 MPD ctr-1 = parental HEK293 nonspecific activity of TRPC6 inhibitors; shares compounds with TRPC6 inh; parental HEK293 membrane potential dye fluorescence; membrane potential signal change, % at 10 µM; 60% of 920 active; AID 2780;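 active = membrane potential signal shifting up or down by more than 3 SD of buffer-only wells, on both duplicate plates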
HEK293 MPD ctr-2 = parental HEK293 nonspecific activity of TRPC6 modulators. shares compounds with TRPC6 inh. membrane potential dye fluorescence. membrane potential signal change, % at 10 µM. 51% of 2,400 active. AID 488924;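 active = membrane potential signal moves up or down beyond 5 SD from buffer-only wells, on both duplicate plates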
HEK293 MPD ctr 2-2 = parental HEK293 nonspecific activity of TRPC6 modulators, second screen | 14% of 2,400 active | membrane potential dye fluorescence; after compound, maximal acetylcholine stimulation | shares compounds with TRPC6 inh | inhibition, % at 10 µM;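 active = membrane potential signal drops by more than 5 SD from the mean control signal, in both duplicate plates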;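 note: plate controls were acetylcholine ECmax control wells for no effect and buffer only wells for full effect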
TRPC4 ctr mod = tests whether TRPC6 modulators also affect mouse TRPC4; shares compounds with TRPC6 inh; 69% of 2,400 active; HEK293 TRPC4/mu-opioid, membrane potential fluorescence; AID 488927; percent change from control (negative = decrease, positive = increase), % at 10 µM;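 active = membrane potential signal moved up or down beyond 5 SD of buffer control wells, in both duplicate plates, actives on both sides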;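 note: plate controls were assay buffer wells for no effect and DAMGO maximal-effect wells for full effect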
TRPC4 ctr inh 2 = mouse TRPC4 off-target activity of TRPC6 modulators, second screen. AID 488928. 55% of 2,400 active. HEK293 TRPC4/mu-opioid, membrane potential dye fluorescence; stimulated with maximal-effect DAMGO. inhibition, % at 10 µM. shares compounds with TRPC6 inh;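 active = drop in membrane potential signal beyond 5 SD of the control wells in both duplicate plates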;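 note: TRPC4 counter screen for TRPC6 hits run under conditions tuned for TRPC6 not TRPC4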
TRPC6 inh conf = mouse TRPC6 inhibitor confirmation | shares compounds with TRPC6 inh | HEK293-TRPC6, membrane potential dye, ACh-evoked depolarization | inhibition, % at 10 µM | 43% of 3,300 active;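 active = fluorescence ratio falls more than 5 SD below the full-stimulation control mean, in both duplicate runs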;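 note: integrated fluorescence ratio of peak minus minimum over baseline after agonist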
TRPC6 act conf = confirmation of mouse TRPC6 activators; shares compounds with TRPC6 inh; HEK293-TRPC6 membrane potential dye fluorescence, FDSS; activation, % at 10 µM; 11% of 2,800 active; AID 488961;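 active = ratio signal rise beyond 5 SD above unstimulated control wells' mean, seen in both duplicate runs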;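 note: plate controls were buffer EC0 wells for no effect and acetylcholine ECmax response for full effect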
Numbers without * were called inactive; i = inactive; x = no result given.

SMILES	TRPC4 PAM	TRPC4 block	TRPC6 inh	TRPC4 agonist	TRPC6 act	HEK293 MPD ctr-2	HEK293 MPD ctr 2-2	TRPC4 ctr mod	TRPC4 ctr inh 2	TRPC6 inh conf	TRPC6 act conf	others
O=C(c1cccs1)N1CCC(c2nc3c(nnn3Cc3c(Cl)cccc3Cl)c(=O)[nH]2)CC1	i	i	-5.4*	i	i	i	i	i	i	i	i
CCCCCNc1nc(NCCCO)c(C#N)c2c1CN(C)CC2	i	i	-5.59*	i	i	-100.0%*	i	-27.0%*	i	i	i
COc1ccc2c(c1)CCCN2C(N)=Nc1ccc(Cl)cc1	i	i	-6.46*	i	i	114.0%*	i	16.0%*	69.0%*	i	x
CC1Cc2ccccc2N1C(=O)COc1ccc2c(c1)OCO2 (configuration not stated)	i	i	i	i	i	x	x	x	x	x	x
O=[N+]([O-])c1ccc2nc(-c3ccncc3)[nH]c2c1	i	i	-6.36*	i	i	-304.5%*	59.5%*	-52.0%*	35.5%*	i	i
CCN(CC)CCN1c2ccccc2Sc2ccc3ccccc3c21	i	i	-5.95*	i	i	i	i	i	i	i	i
COC(=O)c1c(C)cc(C)n2c1nc1ccccc12	i	i	-6.81*	i	i	x	x	x	x	63.6%*	i	TRPC4 spec 2=i;TRPC4 spec=-20.1%*;HEK293 MPD ctr 2-1=i;HEK293 MPD ctr-1=-334.0%*
Cc1ccc(C(C(=O)Nc2ccc3c(c2)OCO3)N(C)C(=O)Cc2c[nH]c3ccccc23)cc1 (configuration not stated)	i	i	i	i	i	x	x	x	x	x	x
CCNCCOC(c1ccccc1)c1ccccc1	i	i	-5.81*	i	i	142.5%*	i	27.0%*	36.0%*	i	x
O=c1oc(Nc2cccc(F)c2)nc2ccccc12	i	i	i	i	i	x	x	x	x	x	x
Cn1cc(C[C@H](NC(=O)OC(C)(C)C)C(=O)N[C@@H](CO)Cc2ccccc2)c2ccccc21	i	i	i	i	i	x	x	x	x	x	x
